Results as given in ChEMBL document CHEMBL1275480, “Role of global regulators and nucleotide metabolism in antibiotic tolerance in Escherichia coli” (2008).

Assays:
[1] = test system: Escherichia coli; experiment: Antimicrobial activity against ygfA deficient Escherichia coli K-12 BW-25113 assessed as decrease in persistence at 100 ug/ml after 3 hrs by time kill analysis; format: functional, K-12 BW25113
Outline: (§1)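 Keio single-gene deletion strains of E. coli K-12 BW25113 and the parent strain. Cultures: 1 ml LB overnight at 37°C with aeration, then diluted 1:100 into MOPS minimal medium (0.1% succinate, 0.05% Casamino Acids) and grown 5 h to exponential phase (~2 × 10^8 CFU/ml). Challenged 3 h with ciprofloxacin 1 μg/ml, streptomycin 10 μg/ml or ampicillin 100 μg/ml. Samples taken before and after, diluted, spot-plated on LB agar for CFU. Triplicate, standard deviations.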

[2] = test system: Escherichia coli; experiment: Antimicrobial activity against dksA deficient Escherichia coli K-12 BW-25113 assessed as decrease in persistence at 100 ug/ml after 3 hrs by time kill analysis; format: functional, K-12 BW25113; outline: as §1
[3] = test system: Escherichia coli; experiment: Antimicrobial activity against dnaK deficient Escherichia coli K-12 BW-25113 assessed as decrease in persistence at 100 ug/ml after 3 hrs by time kill analysis; format: functional, K-12 BW25113; outline: as §1
[4] = test system: Escherichia coli; experiment: Antimicrobial activity against dnaJ deficient Escherichia coli K-12 BW-25113 assessed as decrease in persistence at 100 ug/ml after 3 hrs by time kill analysis; format: functional, K-12 BW25113; outline: as §1
[5] = test system: Escherichia coli; experiment: Antimicrobial activity against Escherichia coli K-12 BW-25113 assessed as survival rate at 10 ug/ml after 6 hrs by time kill analysis
[6] = test system: Escherichia coli; experiment: Antimicrobial activity against apaH deficient Escherichia coli K-12 BW-25113 assessed as survival rate at 10 ug/ml after 6 hrs by time kill analysis
[7] = test system: Escherichia coli; experiment: Antimicrobial activity against surA deficient Escherichia coli K-12 BW-25113 assessed as survival rate at 10 ug/ml after 6 hrs by time kill analysis
[8] = test system: Escherichia coli; experiment: Antimicrobial activity against dnaJ deficient Escherichia coli K-12 BW-25113 assessed as decrease in persistence at 10 ug/ml after 3 hrs by time kill analysis; format: functional, K-12 BW25113; outline: as §1
[9] = test system: Escherichia coli; experiment: Antimicrobial activity against dnaK deficient Escherichia coli K-12 BW-25113 assessed as decrease in persistence at 10 ug/ml after 3 hrs by time kill analysis; format: functional, K-12 BW25113; outline: as §1
[10] = test system: Escherichia coli; experiment: Antimicrobial activity against yigB deficient Escherichia coli K-12 BW-25113 assessed as decrease in persistence at 10 ug/ml after 3 hrs by time kill analysis relative to wild type; format: functional, K-12 BW25113; outline: as §1
[11] = test system: Escherichia coli; experiment: Antimicrobial activity against dksA deficient Escherichia coli K-12 BW-25113 assessed as decrease in persistence at 10 ug/ml after 3 hrs by time kill analysis relative to wild type; format: functional, K-12 BW25113; outline: as §1
[12] = test system: Escherichia coli; experiment: Antimicrobial activity against ygfA deficient Escherichia coli K-12 BW-25113 assessed as decrease in persistence at 10 ug/ml after 3 hrs by time kill analysis relative to wild type; format: functional, K-12 BW25113; outline: as §1

CC1(C)S[C@@H]2[C@H](NC(=O)[C@H](N)c3ccccc3)C(=O)N2[C@H]1C(=O)O [AMPICILLIN]
fold change (FC) [1]: 82
fold change (FC) [2]: 40
fold change (FC) [3]: 13
fold change (FC) [4]: 46

CC1COc2c(N3CCN(C)CC3)c(F)cc3c(=O)c(C(=O)O)cn1c23 (configuration not stated) [OFLOXACIN]
Activity [5]: 1.3%
Activity [6]: 1.7%
Activity [7]: 3.3%

CN[C@@H]1[C@H](O[C@H]2[C@H](O[C@H]3[C@H](O)[C@@H](O)[C@H](N=C(N)N)[C@@H](O)[C@@H]3N=C(N)N)O[C@@H](C)[C@]2(O)C=O)O[C@@H](CO)[C@H](O)[C@H]1O [STREPTOMYCIN]
fold change (FC) [8]: 87
fold change (FC) [9]: 66
fold change (FC) [10]: 10
fold change (FC) [11]: 6
fold change (FC) [12]: 3
